Results pooled from the literature.
Target: Serine/threonine-protein kinase 24 (STK24, Homo sapiens, UniProt Q9Y6E0)

`Cn1cc(-c2cccc(N3CCc4c(sc5c4CC(C)(C)C5)C3=O)c2CO)cc(Nc2ccncn2)c1=O` gave an inhibition of 3% (enzyme activity; inhibitor; 1 µM).
With `COc1ncccc1-c1cnn2ccc(N3CCN(C(=O)OC(C)C)CC3)nc12` the remaining binding was 84% (binding; competition with immobilised ligand; 1 µM).
For `N#CC1(c2ccccn2)CCN(Cc2cc(C(=O)O)c(=O)n3ccccc23)CC1`, the remaining binding was 100% (cell-free assay; competition with immobilised ligand; 1 µM).
`Cn1cc(-c2cc(F)cc(N3CCn4c(cc5c4CCCC5)C3=O)c2CO)cc(Nc2ccc(N3CCN(C4COC4)CC3)cn2)c1=O` has an inhibition of 18% (enzyme activity; inhibitor; 0.1 µM).
The remaining activity of `CC(C)(C)c1cc(C=C(C#N)C#N)cc(Br)c1O` is reported as 96.3% (enzyme activity; inhibitor; 0.5 µM).
`Nc1ncc(-c2nc(N3CCOCC3)nc(N3CCOCC3)n2)c(C(F)F)n1` gave a remaining binding of 91% (binding; competition with immobilised ligand; 10 µM).
`COCc1c(-c2cc3cc(C)cc(OC)c3s2)c2c(N)ncnn2c1CN1CCNC(=O)C1` has an inhibition of 90.6% (cell-free assay; competition with immobilised ligand; 1 µM).
The remaining signal of `O=c1[nH]c2ccccc2n1C1CCN(Cc2ccc(-c3[nH]c4cc5ncnc5cc4nc3-c3ccccc3)cc2)CC1` is reported as 90.7% (cell-free assay; 0.5 µM).
`Cc1nn(C)cc1-c1nc2c(N3CCN(Cc4ccc(Cl)cc4)CC3)c(Cl)cnc2[nH]1` has a remaining binding of 85% (binding; competition with immobilised ligand; 1 µM).
`Cn1cncc1[C@@](O)(COc1ccc(C#N)cc1-c1ccc(OC(F)(F)F)cc1)c1ccc(C#N)cc1` gave a remaining binding of 100% (cell-free assay; competition with immobilised ligand; 1 µM).
